Assay results collected from several papers.
Each line is one published result; the experiments were not run side by side.
Target: High affinity nerve growth factor receptor (NTRK1, Homo sapiens, UniProt P04629)
Action: inhibitor

SMILES	assay	setting	inhibition [%]
O=C(Nc1cccc(C(=O)Nc2ccc3[nH]ncc3c2)c1)Nc1ccccc1C(F)(F)F	enzyme activity, FRET	1 µM	51.3
COc1cc2nccc(Oc3ccc(NC(=O)c4c5n(n(-c6ccc(F)cc6)c4=O)CCCC5)cc3)c2cc1OC	enzyme activity	0.1 µM	63
CNC(=O)c1cc2c(Oc3ccc(NC(=O)C4(C(=O)Nc5ccc(F)cc5)CC4)cc3)ccnc2cc1OC	enzyme activity, radiometric	1 µM	99
COc1cc2ncnc(Nc3ccc(Oc4ccccc4)cc3C)c2cc1OC	enzyme activity	1 µM	9
CC/C(=N\NC(=O)NCc1cccc(O)c1)c1ccc(O)c(C)c1O	enzyme activity	0.1 µM	3.3
CSc1nc(C)c(-c2ccnc(Nc3ccc(N4CCOCC4)cc3)c2)[nH]1	cell-free assay	10 µM	10.1
CN(C)C1CCN(CC#Cc2nn(C3CCCC3)c3nc(NCc4ccccc4)ncc23)C1 (centres unmarked)	enzyme activity, FRET	0.1 µM	6
CNC(=O)c1cc(Oc2ccc(NC(=O)Nc3ccc(Cl)c(C(F)(F)F)c3)cc2)ccn1	enzyme activity	0.3 µM	36
O=C(Nc1ccc(Cl)cc1)Nc1cccc(C(=O)Nc2ccc3[nH]ncc3c2)c1	enzyme activity, FRET	1 µM	55.3
Cc1ccc(Nc2nccc(N(C)c3ccc4c(C)n(C)nc4c3)n2)cc1S(N)(=O)=O	enzyme activity	10 µM	79
O=C(Nc1ccc(OC(F)(F)F)cc1)Nc1cccc(C(=O)Nc2ccc3[nH]ncc3c2)c1	enzyme activity, FRET	1 µM	69.2
CNCc1ccc(-c2cc(-c3nc(-c4ccc(S(=O)(=O)C(C)C)cc4)cnc3N)on2)cc1	enzyme activity	2 µM	32
CCN(CC)CCNC(=O)c1c(C)[nH]c(/C=C2\C(=O)Nc3ccc(F)cc32)c1C	enzyme activity	10 µM	99
O=C(Nc1cccc(C(=O)Nc2ccc3[nH]ncc3c2)c1)Nc1cccc(C(F)(F)F)c1	enzyme activity, FRET	1 µM	67.4
